Reference: ChEMBL document CHEMBL1125607, “Novel gonadotropin-releasing hormone antagonists: peptides incorporating modified N omega-cyanoguanidino moieties” (J Med Chem, 1991)
Converted amounts (≈) assume the structure as drawn. The source made the active and inactive calls. The calls are words filed in the database; no cut-off is given here. Where a SMILES comes first, the peptide text is derived from it. [ ]: non-standard residue; d: D form. The star is where a group is joined. Triazol3yl(1,2,4-5-NH2) = Nc1nc(*)n[nH]1; dPhe(4-Cl) = N[C@H](Cc1ccc(Cl)cc1)C(=O)O; d2Nal = N[C@H](Cc1ccc2ccccc2c1)C(=O)O; Lys(iPr) = CC(C)NCCCC[C@H](N)C(=O)O; d3Pal = N[C@H](Cc1cccnc1)C(=O)O; Nicotinoyl = O=C(c1cccnc1)*

Experiments:
[1] = target: T1, Gonadotropin-releasing hormone receptor (Rattus norvegicus, UniProt P30969); experiment: In vitro binding affinity of Gonadotropin-releasing hormone antagonist was measured in rat pituitary cell membranes; set-up: species or system Pituitary gland cell, Membrane
T1 sequence (P30969 whole entry): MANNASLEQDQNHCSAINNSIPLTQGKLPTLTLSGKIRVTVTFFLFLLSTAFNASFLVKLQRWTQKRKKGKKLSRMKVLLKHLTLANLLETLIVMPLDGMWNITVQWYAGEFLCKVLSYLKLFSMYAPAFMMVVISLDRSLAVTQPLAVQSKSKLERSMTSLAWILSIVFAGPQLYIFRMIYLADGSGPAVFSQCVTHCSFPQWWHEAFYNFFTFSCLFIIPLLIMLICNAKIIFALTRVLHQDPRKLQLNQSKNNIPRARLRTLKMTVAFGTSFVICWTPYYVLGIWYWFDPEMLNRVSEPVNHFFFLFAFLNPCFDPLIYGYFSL
Method in brief: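 Displacement binding on pituitary cell membranes with [DAla6,NMe-Leu7,Pro9-NHEt]GnRH as standard; analogue KD values calculated from potencies relative to that standard derived from displacement data.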

Rattus norvegicus [2] = experiment: Potency (2 mg/rat) using anti-ovulatory assay, expressed as rat ovulating/total number of treated rats measured after sc administration; 2/10; type: functional, organism-based
Rattus norvegicus [3] = experiment: Potency (0.5 mg/rat) using anti-ovulatory assay, expressed as rat ovulating/total number of treated rats measured after sc administration; 8/18; type: functional, organism-based
Rattus norvegicus [4] = experiment: Potency (1 mg/rat) using anti-ovulatory assay, expressed as rat ovulating/total number of treated rats measured after sc administration; 1/17; type: functional, organism-based
[5] = target: Gonadotropin-releasing hormone receptor (Rattus norvegicus) (UniProt P30969); experiment: Antagonist potency at GnRH receptor relative to a standard ([Ac-delta3Pro, DFpa2, DTrp3,6]GnRH).
Rattus norvegicus [6] = organism: Rattus norvegicus; experiment: In vitro histamine release by rat mast cells.; details: read-out: ED50 (the source's name)
Rattus norvegicus [7] = experiment: Potency (1.0 mg/rat) using anti-ovulatory assay, expressed as rat ovulating/total number of treated rats measured after sc administration; 5/5; type: functional, organism-based
Rattus norvegicus [8] = experiment: Potency (2.5 mg/rat) using anti-ovulatory assay, expressed as rat ovulating/total number of treated rats measured after sc administration; 0/7; type: functional, organism-based
Rattus norvegicus [9] = experiment: Potency (0.5 mg/rat) using anti-ovulatory assay, expressed as rat ovulating/total number of treated rats measured after sc administration; 6/6; type: functional, organism-based
Rattus norvegicus [10] = experiment: Potency (1 mg/rat) using anti-ovulatory assay, expressed as rat ovulating/total number of treated rats measured after sc administration; 2/8; type: functional, organism-based
Rattus norvegicus [11] = experiment: Potency (1 mg/rat) using anti-ovulatory assay, expressed as rat ovulating/total number of treated rats measured after sc administration; 5/5; type: functional, organism-based
Rattus norvegicus [12] = experiment: Potency (2.5 mg/rat) using anti-ovulatory assay, expressed as rat ovulating/total number of treated rats measured after sc administration; 2/8; type: functional, organism-based
Rattus norvegicus [13] = experiment: Potency (5 mg/rat) using anti-ovulatory assay, expressed as rat ovulating/total number of treated rats measured after sc administration; 14/20; type: functional, organism-based
Rattus norvegicus [14] = experiment: Potency (2 mg/rat) using anti-ovulatory assay, expressed as rat ovulating/total number of treated rats measured after sc administration; 1/10; type: functional, organism-based

Row | SMILES | Kd [1] | Relative potency [5] | EC50 (Rattus norvegicus [6]) | also measured
1 | CC(C)C[C@H](NC(=O)[C@@H](CCCCNC(=NC#N)NC1CCCCC1)NC(=O)[C@H](CCCCNC(=NC#N)NC1CCCCC1)NC(=O)[C@H](CO)NC(=O)[C@H](Cc1c[nH]c2ccccc12)NC(=O)[C@H](Cc1cnc[nH]1)NC(=O)[C@@H]1CCC(=O)N1)C(=O)N[C@@H](CCCCNC(C)C)C(=O)N1CCC[C@H]1C(=O)N[C@H](C)C(N)=O | 1.2 nM | – | – | –
2 | CC(C)C[C@H](NC(=O)[C@@H](CCCNC(=N)N)NC(=O)[C@H](Cc1ccc(O)cc1)NC(=O)[C@H](CO)NC(=O)[C@@H](CCCCNc1nnc(N)[nH]1)NC(=O)[C@H](Cc1cnc[nH]1)NC(=O)[C@@H]1CCC(=O)N1)C(=O)N[C@@H](CCCCNC(C)C)C(=O)N1CCC[C@H]1C(=O)N[C@H](C)C(N)=O | 0.27 nM | – | – | –
3 | C/N=C(\NC#N)NCCCC[C@@H](NC(=O)[C@H](CCCCN/C(=N\C)NC#N)NC(=O)[C@H](CO)NC(=O)[C@H](Cc1c[nH]c2ccccc12)NC(=O)[C@H](Cc1c[nH]cn1)NC(=O)[C@@H]1CCC(=O)N1)C(=O)N[C@@H](CC(C)C)C(=O)N[C@@H](CCCCNC(C)C)C(=O)N1CCC[C@H]1C(=O)N[C@H](C)C(N)=O | 0.24 nM | – | – | Activity (Rattus norvegicus [2]): Active
4 | CC(C)C[C@H](NC(=O)[C@@H](Cc1ccc(Nc2n[nH]c(N)n2)cc1)NC(=O)[C@H](Cc1ccc(Nc2n[nH]c(N)n2)cc1)NC(=O)[C@H](CO)NC(=O)[C@H](Cc1c[nH]c2ccccc12)NC(=O)[C@H](Cc1c[nH]cn1)NC(=O)[C@@H]1CCC(=O)N1)C(=O)N[C@@H](CCCCNC(C)C)C(=O)N1CCC[C@H]1C(=O)N[C@H](C)C(N)=O | – | 1.3 | 50 µg/mL (≈ 33.8 µM) | Activity (Rattus norvegicus [3]): Weak activity; Activity (Rattus norvegicus [4]): Active
5 | CC(=O)N[C@H](Cc1ccc2ccccc2c1)C(=O)N[C@H](Cc1ccc(F)cc1)C(=O)N[C@H](Cc1c[nH]c2ccccc12)C(=O)N[C@@H](CO)C(=O)N[C@@H](Cc1ccc(O)cc1)C(=O)N[C@H](CCCN=C(N)N)C(=O)N[C@@H](CC(C)C)C(=O)N[C@@H](CCCN=C(N)N)C(=O)N1CCC[C@H]1C(=O)NCC(N)=O (HELM PEPTIDE1{[ac].[O=C([C@@H](Cc1ccc2ccccc2c1)N[*:1])[*:2]].[O=C([C@@H](Cc1ccc(F)cc1)N[*:1])[*:2]].[dW].S.Y.[dR].L.R.P.G.[am]}$$$$V2.0) | – | – | 0.17 µg/mL (≈ 0.118 µM) | –
6 | CCCC/N=C(\NC#N)NCCCC[C@@H](NC(=O)[C@H](Cc1c[nH]cn1)NC(=O)[C@@H]1CCC(=O)N1)C(=O)N[C@@H](CO)C(=O)N[C@@H](Cc1ccc(O)cc1)C(=O)N[C@H](CCCCN/C(=N/CCCC)NC#N)C(=O)N[C@@H](CC(C)C)C(=O)N[C@@H](CCCCNC(C)C)C(=O)N1CCC[C@H]1C(=O)N[C@H](C)C(N)=O | – | – | 50 µg/mL (≈ 34 µM) | –
7 | CC(C)C[C@H](NC(=O)[C@@H](Cc1cccnc1)NC(=O)[C@H](Cc1ccc(O)cc1)NC(=O)[C@H](CO)NC(=O)[C@@H](Cc1cccnc1)NC(=O)[C@H](Cc1cnc[nH]1)NC(=O)[C@@H]1CCC(=O)N1)C(=O)N[C@@H](CCCCNC(C)C)C(=O)N1CCC[C@H]1C(=O)N[C@H](C)C(N)=O | 0.08 nM | – | – | –
8 | CC(C)C[C@H](NC(=O)[C@@H](CCCCNC(=NC#N)NCc1ccccn1)NC(=O)[C@H](CCCCNC(=NC#N)NCc1ccccn1)NC(=O)[C@H](CO)NC(=O)[C@H](Cc1c[nH]c2ccccc12)NC(=O)[C@H](Cc1cnc[nH]1)NC(=O)[C@@H]1CCC(=O)N1)C(=O)N[C@@H](CCCCNC(C)C)C(=O)N1CCC[C@H]1C(=O)N[C@H](C)C(N)=O | 0.27 nM | – | – | –
9 | CCCC/N=C(\NC#N)NCCC[C@@H](NC(=O)[C@H](Cc1c[nH]cn1)NC(=O)[C@@H]1CCC(=O)N1)C(=O)N[C@@H](CO)C(=O)N[C@@H](Cc1ccc(O)cc1)C(=O)N[C@H](Cc1cccnc1)C(=O)N[C@@H](CC(C)C)C(=O)N[C@@H](CCCCNC(C)C)C(=O)N1CCC[C@H]1C(=O)N[C@H](C)C(N)=O | – | 1.6 | – | Activity (Rattus norvegicus [7]): inactive; Activity (Rattus norvegicus [8]): Active
10 | CC(C)C[C@H](NC(=O)[C@@H](CCCC/N=C(/NC#N)NC(C)C)NC(=O)[C@H](CCCC/N=C(/NC#N)NC(C)C)NC(=O)[C@H](CO)NC(=O)[C@H](Cc1c[nH]c2ccccc12)NC(=O)[C@H](Cc1c[nH]cn1)NC(=O)[C@@H]1CCC(=O)N1)C(=O)N[C@@H](CCCCNC(C)C)C(=O)N1CCC[C@H]1C(=O)N[C@H](C)C(N)=O | 0.32 nM | 0.3 | – | Activity (Rattus norvegicus [9]): inactive; Activity (Rattus norvegicus [10]): Active
11 | CC(=O)N[C@H](Cc1ccc2ccccc2c1)C(=O)N[C@H](Cc1ccc(Cl)cc1)C(=O)N[C@H](Cc1cccnc1)C(=O)N[C@@H](CO)C(=O)N[C@@H](CCCCNC(=O)c1cccnc1)C(=O)N[C@H](CCCCNC(=O)c1cccnc1)C(=O)N[C@@H](CC(C)C)C(=O)N[C@@H](CCCCNC(C)C)C(=O)N1CCC[C@H]1C(=O)N[C@H](C)C(N)=O (Ac-[d2Nal][dPhe(4-Cl)][d3Pal]SK(Nicotinoyl)[dK](Nicotinoyl)L[Lys(iPr)]P[dA]-NH2) | – | – | > 300 µg/mL | –
12 | CCCCCC/N=C(\NC#N)NCCCC[C@H](NC(=O)[C@H](CO)NC(=O)[C@H](Cc1c[nH]c2ccccc12)NC(=O)[C@H](Cc1c[nH]cn1)NC(=O)[C@@H]1CCC(=O)N1)C(=O)N[C@H](CCCCN/C(=N/CCCCCC)NC#N)C(=O)N[C@@H](CC(C)C)C(=O)N[C@@H](CCCCNC(C)C)C(=O)N1CCC[C@H]1C(=O)N[C@H](C)C(N)=O | 3.3 nM | 0.14 | – | Activity (Rattus norvegicus [11]): inactive; Activity (Rattus norvegicus [12]): Weak activity
13 | CCCC/N=C(\NC#N)NCCCC[C@H](NC(=O)[C@H](CC(C)C)NC(=O)[C@@H](CCCCNC(=O)c1cccnc1)NC(=O)[C@H](CCCCNC(=O)c1cccnc1)NC(=O)[C@H](CO)NC(=O)[C@H](Cc1c[nH]c2ccccc12)NC(=O)[C@H](Cc1c[nH]cn1)NC(=O)[C@@H]1CCC(=O)N1)C(=O)N1CCC[C@H]1C(=O)N[C@H](C)C(N)=O | 0.45 nM | 0.3 | – | Activity (Rattus norvegicus [13]): Weak activity
14 | CC(C)C[C@H](NC(=O)[C@@H](CCCCNc1n[nH]c(N)n1)NC(=O)[C@H](Cc1ccc(O)cc1)NC(=O)[C@H](CO)NC(=O)[C@@H](CCCCNc1n[nH]c(N)n1)NC(=O)[C@H](Cc1c[nH]cn1)NC(=O)[C@@H]1CCC(=O)N1)C(=O)N[C@@H](CCCCNC(C)C)C(=O)N1CCC[C@H]1C(=O)N[C@H](C)C(N)=O | – | – | > 150 µg/mL | –
15 | CC(=O)N[C@H](Cc1ccc2ccccc2c1)C(=O)N[C@H](Cc1ccc(Cl)cc1)C(=O)N[C@H](Cc1cccnc1)C(=O)N[C@@H](CO)C(=O)N[C@@H](CCCCNc1n[nH]c(N)n1)C(=O)N[C@H](CCCCNc1n[nH]c(N)n1)C(=O)N[C@@H](CC(C)C)C(=O)N[C@@H](CCCCNC(C)C)C(=O)N1CCC[C@H]1C(=O)N[C@H](C)C(N)=O (Ac-[d2Nal][dPhe(4-Cl)][d3Pal]SK(Triazol3yl(1,2,4-5-NH2))[dK](Triazol3yl(1,2,4-5-NH2))L[Lys(iPr)]P[dA]-NH2) | 0.48 nM | – | – | –
16 | CC(C)C[C@H](NC(=O)[C@@H](CCCCNc1n[nH]c(N)n1)NC(=O)[C@H](CCCCNc1n[nH]c(N)n1)NC(=O)[C@H](CO)NC(=O)[C@H](Cc1c[nH]c2ccccc12)NC(=O)[C@H](Cc1c[nH]cn1)NC(=O)[C@@H]1CCC(=O)N1)C(=O)N[C@@H](CCCCNC(C)C)C(=O)N1CCC[C@H]1C(=O)N[C@H](C)C(N)=O | – | 0.23 | – | Activity (Rattus norvegicus [14]): Active
17 | CC(C)C[C@H](NC(=O)[C@@H](CCCN=C(N)N)NC(=O)[C@H](Cc1ccc(O)cc1)NC(=O)[C@H](CO)NC(=O)[C@@H](Cc1cccnc1)NC(=O)[C@H](Cc1c[nH]cn1)NC(=O)[C@@H]1CCC(=O)N1)C(=O)N[C@@H](CCCCNc1n[nH]c(N)n1)C(=O)N1CCC[C@H]1C(=O)N[C@H](C)C(N)=O | – | – | 19 µg/mL (≈ 14.5 µM) | –
18 | CCCCNC(=NC#N)NCCCC[C@@H](NC(=O)[C@H](Cc1ccc(O)cc1)NC(=O)[C@H](CO)NC(=O)[C@@H](Cc1cccnc1)NC(=O)[C@H](Cc1cnc[nH]1)NC(=O)[C@@H]1CCC(=O)N1)C(=O)N[C@@H](CC(C)C)C(=O)N[C@@H](CCCNC(=N)N)C(=O)N1CCC[C@H]1C(=O)N[C@H](C)C(N)=O | 1.7 nM | – | – | –
19 | CC(C)C[C@H](NC(=O)[C@@H](CCCNc1n[nH]c(N)n1)NC(=O)[C@H](CCCNc1n[nH]c(N)n1)NC(=O)[C@H](CO)NC(=O)[C@H](Cc1c[nH]c2ccccc12)NC(=O)[C@H](Cc1c[nH]cn1)NC(=O)[C@@H]1CCC(=O)N1)C(=O)N[C@@H](CCCCNC(C)C)C(=O)N1CCC[C@H]1C(=O)N[C@H](C)C(N)=O | 0.21 nM | 0.2 | 158 µg/mL (≈ 114 µM) | Activity (Rattus norvegicus [14]): Active
